Compounds with a hit are over-represented: about 1.5% of the library has one in this group of screens.
Myeloid diff 2: myeloid differentiation induction | ER-HoxA9 myeloid progenitors, lysozyme-GFP differentiation, flow cytometry | calls only at 10 µM | hit rate 1% among 360,000 | AID 624256;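 active means normalized GFP-positive differentiation at or above the plate's own cutoff, the solvent-only control mean plus 3 SD; inconclusive means no clear call, values can overlap the other calls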;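 further: cells exposed to compound for four days before flow analysis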
VLA-4 inh: inhibition in a human VLA-4 binding assay; P13612; VLA-4 expressing cells, ligand binding flow cytometry; inhibition, % (about 7 µM as worked out from the volumes in the protocol); hit rate 0.2% among 330,000; in the data active means inhibition above about 50%
Platelet DG rel: platelet dense granule release activity; AID 1663; hit rate 0.22% among 300,000; inhibition, %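 (compounds screened at 7.5 µM in platelet-rich plasma)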; human platelet-rich plasma, SFLLRN dense granule ATP release, luminescence;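 active means mean replicate score, as percent of positive control, at or above 50; inconclusive means mean below 50 but at least one replicate at or above 50; inactive means mean and every replicate below 50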
SENP1 inh: SENP1 (human) catalytic domain inhibition; Q9P0U3; hit rate 0.21% among 360,000; inhibition, % at 10 µM; recombinant SENP1 catalytic domain, CyPet-SUMO1-YPet FRET cleavage;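 active means inhibition at least 30% at 10 µM, raw YFP signal under a set limit, fluorescence ratio 0.5 to 1.5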;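 further: 0% = enzyme with DMSO and 100% = no enzyme wells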
Target sequence (Q9P0U3 419-644 limits assumed): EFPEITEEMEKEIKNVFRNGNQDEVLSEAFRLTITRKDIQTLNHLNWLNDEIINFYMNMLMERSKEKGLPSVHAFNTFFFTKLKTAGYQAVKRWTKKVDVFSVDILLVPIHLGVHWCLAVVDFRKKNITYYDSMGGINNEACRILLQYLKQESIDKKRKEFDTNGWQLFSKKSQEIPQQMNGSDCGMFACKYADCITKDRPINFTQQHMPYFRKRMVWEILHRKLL
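Assay system – human recombinant His6-tagged SENP1 catalytic domain enzyme · Input – SENP1 enzyme, 20 pM final · Buffer or medium – Tris pH 8 buffer plus EDTA, NaCl, BME, BSA, NP40, catalase · Schedule – 50 min reaction at room temperature · Technique – FRET read of cyan and yellow fluorescence · Control set – no-enzyme wells low, DMSO-plus-enzyme wells high control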
VLA-4 mod pick: human VLA-4 allosteric modulation in cherry picked compounds; AID 2813; hit rate 2% among 1,300; U937 cells, HUTS-21 LIBS mAb binding, flow cytometry; LDV ligand present at threefold Kd; shares compounds with VLA-4 inh; inhibition, % at 6.7 µM; in the data active means inhibition above about 40%;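 further: 0% = ligand without compound and 100% = no ligand background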
Starred values were filed as active, the others as inactive; i = inactive; u = inconclusive; x = no result given.

SMILES | Myeloid diff 2 | VLA-4 inh | Platelet DG rel | SENP1 inh | VLA-4 mod pick
COc1ccc(-c2cnnn2-c2ccc(NC(=O)c3ccc(S(=O)(=O)N4CCCCC4)cc3)cc2)cc1 | i | 0.7 | 5.7 | 0.7 | x
O=C(CN(CC1CCCO1)C(=O)CNS(=O)(=O)c1ccc(F)cc1)NC1CCCC1 (stereo not given) | i | -3.7 | 0.1 | 2.6 | x
CCOc1ccc(Cn2c(=O)oc3ccccc32)cc1 | i | 8.1 | -3.3 | -0.8 | x
CC1CCN(C(=O)CSc2nnc(Cc3cc(=O)[nH]c(=O)[nH]3)n2-c2ccc(Cl)cc2)CC1 | i | -59.4 | 0.3 | 3.0 | 10.9
CCN(CC)C(=O)C1=C(C)N(CCCN2CCCC2=O)C(=O)C(CC(=O)NC(c2ccccc2)c2ccccc2)C1 (stereo not given) | i | x | x | 0.1 | x
COC(=O)c1ccc(C(=S)N2CCCCC2)cc1 | i | 57.3* | 2.0 | 4.7 | 4.4
CN(C(=O)COC(=O)c1ccc2c(c1)OCO2)C1CCS(=O)(=O)C1 (stereo not given) | i | 93.0* | -0.1 | 4.1 | 0.0
N#CC(C#N)=C1C=CC=CN1/C(=C\c1ccco1)C(=O)c1ccc(-c2ccccc2)cc1 | i | 49.6* | x | -36.6 | 11.8
C/C(CC(=O)Nc1cccc2c1CCCC2)=N\NC(=O)c1cccc2ccccc12 | i | 42.7 | 4.8 | 2.5 | 2.1
COc1cccc(CNC(=O)Cn2c(=O)oc3ccccc32)c1OC | i | 37.6 | 15.6 | 0.4 | -4.9
CCOC(=O)c1c(C)[nH]c(C(=O)COC(=O)c2ccncc2)c1C | i | 4.1 | 10.5 | -15.1 | -5.0
CCn1c(-c2ccc(C(C)(C)C)cc2)n[nH]c1=S | i | 25.1 | 8.7 | 3.4 | x
COc1ccc(S(=O)(=O)N2CCCCC2)cc1NC(=O)c1ccc([N+](=O)[O-])o1 | i | 2.7 | 5.1 | 0.9 | x
N#Cc1c(NC(=O)CCN2C(=O)c3ccccc3C2=O)oc(-c2ccccc2)c1-c1ccccc1 | i | -1.8 | 4.4 | 0.4 | x
CCOc1ccc(N(Cc2ccc(OC)c(OC)c2)C(=O)c2ccco2)cc1 | i | 67.8* | 0.0 | 1.3 | 8.2
Cc1ccc(SCc2nc(N)nc(Nc3ccccc3C)n2)cc1C | i | 54.1* | -2.2 | -14.1 | -5.8
CC(Sc1nnnn1-c1ccccc1)C(=O)Nc1ccc(N2CCN(C)CC2)cc1 (stereo not given) | i | 101.7* | -0.9 | 2.0 | 0.6
CC(C(=O)NCC1CCCCC1)N1CCN(S(=O)(=O)/C=C/c2ccccc2)CC1 (stereo not given) | i | 40.2 | -3.1 | -0.8 | 1.3
CCC(=O)c1ccc(OCC(=O)OCC(=O)N2CCCc3ccccc32)cc1 | i | 2.9 | -3.4 | -4.3 | x
O=C(Nc1cccc(Br)c1)c1cc(S(=O)(=O)N2CCOCC2)cs1 | i | -22.7 | -3.6 | 0.1 | x
COc1ccc(-n2cnc3cc(C(=O)NCCN4CCOCC4)ccc32)cc1 | i | 42.9 | -1.1 | 3.0 | -6.9
CCOc1ccc(-c2nnc3ccc(SCC(=O)N4CCCCC4)nn23)cc1 | i | 18.4 | 12.6 | -0.5 | -1.4
CCc1cccc(C)c1NC(=O)c1ccc2nc(N3CCOCC3)sc2c1 | i | 50.3* | -24.0 | -2.5 | 4.4
O=C(Nc1ccc(F)cc1F)c1ccc2nc(N3CCOCC3)sc2c1 | i | 32.5 | -16.7 | 2.3 | 14.3
CCC1CCCN1Cn1cnc2c([nH]c3ccc(OC)cc32)c1=O (stereo not given) | i | 4.1 | -48.9 | 0.5 | -13.2
SMILES | Myeloid diff 2 | VLA-4 inh | Platelet DG rel | SENP1 inh | VLA-4 mod pick
O=C(c1cc(-c2cccs2)nc2ccccc12)N1CCN(S(=O)(=O)c2ccccc2)CC1 | u | 13.5 | -1.2 | -13.0 | -13.2
CCCn1c(SCC(=O)NC2CCCCC2)nnc1-c1ccco1 | i | -3.5 | 3.3 | -3.8 | x
COCCNC(=O)/C(C#N)=C/c1ccc(O)cc1 | i | 1.8 | 85.6* | -42.6 | -0.9
Nc1nc(Nc2ccccc2)nc2c1ncn2[C@@H]1O[C@H](CO)[C@@H](O)[C@H]1O | i | 56.5* | u | 0.3 | 13.5
CC(C(=O)Nc1ccc(F)c(F)c1F)N(C)CCOc1ccccc1 (stereo not given) | i | 1.4 | -1.9 | 1.2 | x
Cc1cc2c3c([nH]c2cc1S(=O)(=O)N1CCC2(CC1)OCCO2)CCCC3=O | i | 4.0 | 10.1 | -1.5 | x
Cc1cc2c(cc1C)C(c1ccccc1OC(C)C)CC(=O)N2 (stereo not given) | u | 3.3 | -1.5 | 0.5 | -5.0
Cc1ccc(C(=C2C3C=CC2C2C(=O)NC(=O)C32)c2ccc(C)cc2)cc1 (stereo not given) | i | 55.8* | 3.2 | -0.2 | 6.5
Cc1ccccc1-c1nc2cc(Cl)ccc2c(=O)o1 | i | 40.2 | 1.5 | 3.0 | -15.1
OC(c1ccccc1)c1nccc2ccccc12 (stereo not given) | i | -0.9 | 13.4 | 1.0 | x
Cc1c(NC(=O)c2c(F)c(F)c(F)c(F)c2F)c(=O)n(-c2ccccc2)n1C | i | 4.1 | -5.7 | -0.8 | 0.0
COc1cccc(CN2CCN(C(=O)c3ccco3)CC2)c1 | i | -2.5 | -0.5 | 1.8 | x
CCOCC(O)CNc1ccccc1 (stereo not given) | i | 40.9 | -1.9 | 3.0 | 13.5
Cc1cccc(N(CC(=O)NCc2ccco2)C(=O)CCC(=O)Nc2ccccn2)c1C | i | 15.0 | -10.9 | 1.1 | x
CC1O[C@@H](O[C@H](C)CC[C@@H](C)O[C@H]2OC(C)[C@@H](O)C[C@H]2O)C(O)C[C@H]1O (stereo not given in full) | i | -4.5 | -4.0 | -0.1 | x
N#Cc1c(-c2c(Cl)cccc2Cl)noc1/C=C/Nc1ccc(C(=O)O)cc1 | i | 42.5 | -0.2 | -55.0 | -2.0
O=c1c2ccccc2nc2n1CCc1c-2[nH]c2ccccc12 | i | 51.4* | x | -2.4 | 3.8
N#CCN1C(=O)NC2(CCCc3sccc32)C1=O (stereo not given) | u | -0.2 | -4.2 | -7.2 | x
N#CCCN(C(=O)COC(=O)CCc1nc2ccccc2c(=O)[nH]1)c1ccccc1F | i | 51.3* | x | 0.4 | 2.0
COc1ccccc1N1CCN(C(=O)c2ccc3[nH]c(C)c(C)c3c2)CC1 | u | 50.1* | 9.0 | -1.8 | 26.2
O=C(c1cc(-c2cccs2)nc2ccccc12)N1CCN(c2ccccc2)CC1 | i | 11.3 | 1.5 | -2.0 | x
O=C(NC(=S)NCc1ccc(-c2nc3ccccc3s2)cc1)c1ccco1 | i | 44.8 | -2.0 | 0.1 | 2.1
COc1ccccc1C1CC(c2ccccc2)=NN1S(=O)(=O)c1ccccc1 (stereo not given) | i | -5.3 | 3.3 | 2.8 | x
COC(=O)c1ccncc1C(=O)Nc1ccc(OC)cc1 | i | 8.8 | -2.1 | 2.3 | x
CCn1c(/C=N/Nc2ccc(C(=O)O)cc2)nc2ccccc21 | i | 47.1 | -26.6 | -30.2 | 11.9
Cc1nc(Cl)sc1C(=O)Nc1ccc(F)cc1 | i | x | x | -9.0 | x
O=C(COc1ccccc1)Nc1ccccc1C(=O)NCc1ccco1 | i | 57.6* | -0.9 | -3.2 | -0.1

Screens: PubChem BioAssay, several laboratories
